Source: PubChem BioAssay
HSF1 inh: HSF1 inhibition; NIH3T3-HGL HSE-luciferase, MG132-induced, luminescence 8 h; hits give low values; activity change, negative = inhibition, % at 7.5 µM (by protocol); actives 0.77% (n = 300,000);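 active means more than half of replicate wells show activity change below -50%, luminescence cut by over half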;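 further: luciferase reports HSF-1 transcriptional activity via heat shock element; 0% = median of DMSO wells and -100% = zero luminescence signal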
AHR activator: activators of human aryl hydrocarbon receptor; P35869; AHR-responsive luciferase reporter cells, luminescence; activation, % at 5 µM; actives 2.5% (n = 320,000); in the data active means activation above about 47%;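 further: 0% = vehicle wells and 100% = reference agonist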
Hsp70 activator: Hsp70 transcriptional activation, primary screen. HeLa Hsp70 promoter luciferase reporter, luminescence; scaled: vehicle 0, proteasome-inhibitor control 100%. AID 1203. actives 0.04% (n = 200,000). activation, % at 10 µM;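 active means activation above the mean across all tested compounds plus 3 SD, cutoff set per campaign, cut at about 5.5% in these data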;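 further: 100% = MG132 at 30 µM as the positive control and 0% = DMSO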
PolyA inhibitor: yeast polyadenylation inhibition | AID 1875 | activity score, % at 12 µM | S. cerevisiae SKY197-pL101 polyadenylation reporter, beta-gal luminescence; efflux-impaired pdr1/pdr3 knockout yeast; score 100 = 6 SD above DMSO | actives 0.02% (n = 300,000);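 active means lowest replicate activity score at least 50, where 100 means six control SD above control mean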;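 further: yeast exposed to compound for 9 h at 30 °C; higher score means more reporter readthrough which indicates perturbed polyadenylation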
PERK inh: inhibitors of human PERK kinase | Q9NZJ5 | CHO PERK-DD fusion, SEAP luminescence translation reporter | inhibition, % at 5.6 µM | actives 0.17% (n = 220,000) | AID 1416;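 active means inhibition above the mean inhibition of all tested compounds plus 3 SD, set separately per screening campaign, cut at about 2.9% in these data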;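 further: PERK kinase domain activated by AP20187 dimerizer at 100 nM; 0% = DMSO with dimerizer and 100% = rapamycin at 8.4 µM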
STAT3 activator: increases IL-6 driven STAT3 reporter signal. U3A cells, IL-6 STAT3-luciferase reporter, luminescence; 100% = signal with IL-6 EC80 alone. activation (% of control), % at 5.6 µM. actives 0.91% (n = 190,000);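 active means activation above the screen-wide mean of compound activation plus 3 SD, cut at about 130% in these data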;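 further: 0% = background luminescence of wells with medium and substrate only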
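Test system: Human STAT1-deficient U3A cells with stable STAT3-luciferase reporter | Also added: Interleukin-6, 33 ng/mL | Timing: Compound pre-incubation 1 h before IL-6, then 6 h stimulation at 37 °C | Technique: Luciferase reporter luminescence | Read-out: Percent of IL-6-only median luminescence | Benchmarks: IL-6-only wells as 100% reference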
The depositor's hits bear a star; u = inconclusive; x = no result given. An excerpt weighted towards active compounds, which were near 3.6% of everything screened.

SMILES | HSF1 inh | AHR activator | Hsp70 activator | PolyA inhibitor | PERK inh | STAT3 activator
CCOC(=O)c1ccc(NC(=O)NNC(=O)CCc2ccc(OC)cc2)cc1 | -6 | x | x | -14 | x | x
Cc1nc(SCc2nc3ccccc3[nH]2)c2oc3ccccc3c2n1 | 3 | 11 | 0 | -20 | -1 | 106
CC(=O)Nc1ccc(C(=O)Nc2ccc3c(c2)OCO3)cc1 | 6 | 11 | 0 | 12 | 0 | 101
COc1ccc(-c2csc(Nc3cccnc3)n2)cc1 | -5 | 54* | 1 | -1 | -1 | 101
O=C(NC1CCCCC1)C1CCN(c2nccs2)CC1 | -58* | 1 | 0 | 17 | 1 | 97
CC(C)C(NS(=O)(=O)c1cccc2nsnc12)C(=O)NC1CCCCC1C (configuration not stated) | -4 | -1 | x | -7 | x | x
Cc1ccc(C(=O)O/N=C(\N)c2ccccn2)c(Cl)c1 | -84* | -2 | x | 16 | x | x
Cc1ccc2nc(-c3ccc(SCC(=O)Nc4nnc(C)s4)nc3)[nH]c2c1 | x | 42 | 0 | u | 0 | 100
O=C(CSc1nc2ccccc2[nH]1)Nc1nc(-c2ccc(Br)cc2)cs1 | 7 | 48* | 0 | 2 | 0 | 101
C=CCN(C(=O)CC(NC(C)=O)c1ccccc1)c1nc(-c2ccc(S(C)(=O)=O)cc2)cs1 (configuration not stated) | 9 | 5 | x | 16 | x | x
CN(CC(=O)Nc1ccc(Cl)cc1)C(=O)CNC(=O)Cc1cccc2ccccc12 | x | -1 | x | x | x | x
Cc1cc(C)c(S(=O)(=O)c2ccccc2)c(N2CCOCC2)n1 | 0 | 0 | 0 | -14 | 1 | 108
CC(C)c1ccccc1NC(=O)Nc1ccc2c(c1)OCO2 | -1 | 56* | x | 1 | x | x
CCOC(=O)c1cnc2ccccc2c1NCc1ccco1 | 6 | -2 | x | 2 | -1 | x
COC(=O)c1ccc(NC(=O)C2C3C=CC(C3)C2C(=O)O)cc1 (configuration not stated) | -52* | 4 | x | 29 | x | x
CN=C1S/C(=C\c2cc(C)n(-c3ccccc3F)c2C)C(=O)N1C | -82* | 2 | 0 | 14 | -1 | 58
COc1cc(OC)c(OC)cc1/C=C1\SC(N2CCCCC2)=NC1=O | 9 | 10 | x | -15 | x | x
Cc1ccc(CNCc2cc(Cl)ccc2O)cc1 | x | -2 | x | x | x | x
CCc1ccc(OCC(=O)NC(=S)Nc2ccc(C(C)=O)cc2)c(Br)c1 | -26 | 76* | 0 | -5 | 1 | 103
O=C(CN1C(=O)C(=O)N(C2CCCC2)C1=O)NCCc1ccc(Cl)cc1Cl | x | 0 | x | x | x | x
COc1ccc(CNC(=O)CCC(=O)Nc2nnc(CC(C)C)s2)cc1 | 3 | -3 | x | 0 | 2 | x
Cc1ccc(C(=O)N/C(=C\c2cn(C)c3ccccc23)C(=O)OCCN(C)C)cc1 | -1 | 46 | x | 26 | 0 | x
Nc1ccc(Nc2nc(-c3ccncc3)cs2)cc1 | 0 | 91* | 0 | 4 | 0 | 91
COc1ccc(Cc2nnc(-c3cccc(C)c3)o2)cc1OC | 3 | 49* | 0 | 14 | -1 | 88
Clc1ccccc1CSc1cc2c(nn1)-c1ccccc1CC2 | 18 | 72* | 0 | -2 | -1 | 112
SMILES | HSF1 inh | AHR activator | Hsp70 activator | PolyA inhibitor | PERK inh | STAT3 activator
Cn1nnnc1SCCNCc1cccnc1 | 0 | -2 | 0 | 7 | 3.2* | 106
CCCC(=O)Nc1ccc(-c2csc(N/N=C\c3ccncc3)n2)cc1 | -1 | 2 | x | 18 | 0 | x
Cc1ccc(NC2CCCN(C(=O)CCc3scnc3C)C2)cc1C (configuration not stated) | 9 | 50* | x | 3 | x | x
O=C(O)CC(C(=O)O)c1ccc(OCCCCOc2ccc(C(CC(=O)O)C(=O)O)cc2)cc1 (configuration not stated) | -3 | -2 | x | 13 | x | x
CC(=O)Nc1ccc(S(=O)(=O)NCc2csc(C)n2)cc1 | -87* | 0 | 0 | -19 | 1 | 104
O=C(Nc1ccc(OCC(=O)N2CCOCC2)cc1)c1ccccc1Cl | 1 | 1 | x | 18 | x | x
Cc1nnc2n(c1=O)N=C(c1ccc(Cl)cc1)CS2 | 12 | 79* | 0 | 2 | 1 | 114
CC1CC(NC(=O)c2cnc3n(c2=O)CCS3)CC(C)(C)C1 (configuration not stated) | 4 | 1 | x | 1 | x | x
